From ChEMBL document CHEMBL4145521, “Regioselective synthesis of 3,4-diaryl-5-unsubstituted isoxazoles, analogues of natural cytostatic combretastatin A4” (Eur J Med Chem, 2018)

How the values were obtained:
Type in all cases: functional
NCI-H322M = experiment: Cytotoxicity against human NCI-H322M cells assessed as cell growth at 100 uM incubated for 48 hrs by sulforhodamine B assay relative to control; settings: read-out: Activity
UACC-62 = experiment: Cytotoxicity against human UACC62 cells assessed as cell growth at 10 uM incubated for 48 hrs by sulforhodamine B assay relative to control; settings: UACC-62, 48 h, read-out: Activity
RPMI-8226 = experiment: Cytotoxicity against human RPMI8226 cells assessed as cell growth at 1 uM incubated for 48 hrs by sulforhodamine B assay relative to control; settings: RPMI-8226, 48 h, read-out: Activity
ACHN = experiment: Cytotoxicity against human ACHN cells incubated for 48 hrs by sulforhodamine B assay
COLO 205 = experiment: Cytotoxicity against human COLO205 cells assessed as cell growth at 100 uM incubated for 48 hrs by sulforhodamine B assay relative to control; settings: COLO 205, 48 h, read-out: Activity
SR = experiment: Cytotoxicity against human SR cells assessed as cell growth at 1 uM incubated for 48 hrs by sulforhodamine B assay relative to control; settings: read-out: Activity
OVCAR-4 = experiment: Cytotoxicity against human OVCAR4 cells assessed as cell growth at 0.1 uM incubated for 48 hrs by sulforhodamine B assay relative to control; settings: OVCAR-4, 48 h, read-out: Activity
SW-620 = experiment: Cytotoxicity against human SW620 cells assessed as cell growth at 0.01 uM incubated for 48 hrs by sulforhodamine B assay relative to control; settings: SW-620, 48 h, read-out: Activity
OVCAR-5 = experiment: Cytotoxicity against human OVCAR5 cells assessed as cell growth at 10 uM incubated for 48 hrs by sulforhodamine B assay relative to control; settings: OVCAR-5, 48 h, read-out: Activity
Malme-3M [1] = experiment: Cytotoxicity against human MALME-3M cells assessed as cell growth at 10 uM incubated for 48 hrs by sulforhodamine B assay relative to control; settings: read-out: Activity
MOLT-4 = experiment: Cytotoxicity against human MOLT4 cells assessed as cell growth at 0.01 uM incubated for 48 hrs by sulforhodamine B assay relative to control; settings: MOLT-4, 48 h, read-out: Activity
UO-31 [2] = experiment: Cytotoxicity against human UO31 cells incubated for 48 hrs by sulforhodamine B assay; settings: UO-31, 48 h
U-251 = experiment: Cytotoxicity against human U251 cells assessed as cell growth at 1 uM incubated for 48 hrs by sulforhodamine B assay relative to control; settings: U-251, 48 h, read-out: Activity
DU-145 = experiment: Cytotoxicity against human DU145 cells assessed as cell growth at 1 uM incubated for 48 hrs by sulforhodamine B assay relative to control; settings: DU-145, 48 h, read-out: Activity
SK-MEL-28 = experiment: Cytotoxicity against human SK-MEL-28 cells assessed as cell growth at 0.1 uM incubated for 48 hrs by sulforhodamine B assay relative to control; settings: SK-MEL-28, 48 h, read-out: Activity
SNB-75 = experiment: Cytotoxicity against human SNB75 cells incubated for 48 hrs by sulforhodamine B assay; settings: SNB-75, 48 h
NCI-H226 = experiment: Cytotoxicity against human NCI-H226 cells assessed as cell growth at 0.01 uM incubated for 48 hrs by sulforhodamine B assay relative to control; settings: NCI-H226, 48 h, read-out: Activity
NCI-H460 = experiment: Cytotoxicity against human NCI-H460 cells assessed as cell growth at 100 uM incubated for 48 hrs by sulforhodamine B assay relative to control; settings: NCI-H460, 48 h, read-out: Activity
MCF7 = experiment: Cytotoxicity against human MCF7 cells assessed as cell growth at 0.1 uM incubated for 48 hrs by sulforhodamine B assay relative to control; settings: MCF7, 48 h, read-out: Activity
HOP-92 = experiment: Cytotoxicity against human HOP92 cells incubated for 48 hrs by sulforhodamine B assay; settings: HOP-92, 48 h
NCI-H522 = experiment: Cytotoxicity against human NCI-H522 cells incubated for 48 hrs by sulforhodamine B assay; settings: NCI-H522, 48 h
SN12C = experiment: Cytotoxicity against human SN12C cells assessed as cell growth at 10 uM incubated for 48 hrs by sulforhodamine B assay relative to control; settings: read-out: Activity
PC-3 = experiment: Cytotoxicity against human PC3 cells assessed as cell growth at 0.01 uM incubated for 48 hrs by sulforhodamine B assay relative to control; settings: PC-3, 48 h, read-out: Activity
K562 = experiment: Cytotoxicity against human K562 cells assessed as cell growth at 1 uM incubated for 48 hrs by sulforhodamine B assay relative to control; settings: K562, 48 h, read-out: Activity
A498 = experiment: Cytotoxicity against human A498 cells assessed as cell growth at 100 uM incubated for 48 hrs by sulforhodamine B assay relative to control; settings: A498, 48 h, read-out: Activity
HCT-15 = experiment: Cytotoxicity against human HCT15 cells assessed as cell growth at 10 uM incubated for 48 hrs by sulforhodamine B assay relative to control; settings: HCT-15, 48 h, read-out: Activity
UO-31 [3] = experiment: Cytotoxicity against human UO31 cells assessed as cell growth at 100 uM incubated for 48 hrs by sulforhodamine B assay relative to control; settings: UO-31, 48 h, read-out: Activity
Paracentrotus lividus = experiment: Antimitotic activity against Paracentrotus lividus embryo assessed as cleavage alteration measured at 2.5 hrs post fertilization by light microscopy
Method in brief: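 Sea urchin eggs were fertilized with diluted sperm and cultured at room temperature in filtered seawater with paddle agitation (60 rpm), at up to 2000 embryos/mL. The effective threshold concentration causing cleavage alteration, death before hatching or full mitotic arrest was scored in duplicate.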

Malme-3M [4] = experiment: Cytotoxicity against human MALME-3M cells assessed as cell growth at 1 uM incubated for 48 hrs by sulforhodamine B assay relative to control; settings: read-out: Activity
SK-MEL-5 = experiment: Cytotoxicity against human SK-MEL-5 cells assessed as cell growth at 0.01 uM incubated for 48 hrs by sulforhodamine B assay relative to control; settings: SK-MEL-5, 48 h, read-out: Activity
[5] = read-out: LC50 (the source's name)
[6] = read-out: pLC50 (the source's name) (converted)

COc1ccc(-c2nocc2-c2cc(OC)c(OC)c(OC)c2)cc1
growth at 100 µM (NCI-H322M): 18%
growth at 10 µM (UACC-62): 5%
growth at 1 µM (RPMI-8226): 32%
GI50 (ACHN; read-out: GI50): 1.19 µM
LC50 (concentration killing 50% of cells) (ACHN; read-out: LC50): > 100 µM
TGI (ACHN; read-out: TGI): 49.4 µM
GI50 (ACHN; read-out: pGI50 (converted)): 1.2 µM
LC50 (concentration killing 50% of cells) (ACHN; read-out: pLC50 (converted)): > 100 µM
TGI (ACHN; read-out: pTGI (converted)): 49 µM
growth at 100 µM (COLO 205): -40%
growth at 1 µM (SR): 30%
growth at 0.1 µM (OVCAR-4): 73%
growth at 0.01 µM (SW-620): 94%
growth at 10 µM (OVCAR-5): 39%
growth at 10 µM (Malme-3M [1]): 60%
growth at 0.01 µM (MOLT-4): 99%
GI50 (UO-31 [2]; read-out: GI50): 0.545 µM
CC50 (UO-31 [2]; [5]): > 100 µM
TGI (UO-31 [2]; read-out: TGI): 28.7 µM
GI50 (UO-31 [2]; read-out: pGI50 (converted)): 0.55 µM
CC50 (UO-31 [2]; [6]): > 100 µM
TGI (UO-31 [2]; read-out: pTGI (converted)): 28.8 µM
growth at 1 µM (U-251): 22%
growth at 1 µM (DU-145): 17%
growth at 0.1 µM (SK-MEL-28): 61%
GI50 (SNB-75; read-out: GI50): 0.0772 µM
CC50 (SNB-75; [5]): > 100 µM
TGI (SNB-75; read-out: TGI): > 100 µM
GI50 (SNB-75; read-out: pGI50 (converted)): 0.0776 µM
CC50 (SNB-75; [6]): > 100 µM
TGI (SNB-75; read-out: pTGI): > 100 µM
growth at 0.01 µM (NCI-H226): 100%
growth at 100 µM (NCI-H460): -37%
growth at 0.1 µM (MCF7): 27%
GI50 (HOP-92; read-out: GI50): 0.678 µM
LC50 (50% lethal concentration) (HOP-92; read-out: LC50): > 100 µM
TGI (HOP-92; read-out: TGI): 50.2 µM
GI50 (HOP-92; read-out: pGI50 (converted)): 0.676 µM
LC50 (50% lethal concentration) (HOP-92; read-out: pLC50 (converted)): > 100 µM
TGI (HOP-92; read-out: pTGI (converted)): 50.1 µM
GI50 (NCI-H522; read-out: GI50): 0.0225 µM
LC50 (NCI-H522; read-out: LC50): > 100 µM
TGI (NCI-H522; read-out: TGI): 0.0752 µM
GI50 (NCI-H522; read-out: pGI50 (converted)): 0.0224 µM
LC50 (NCI-H522; read-out: pLC50 (converted)): > 100 µM
TGI (NCI-H522; read-out: pTGI (converted)): 0.0759 µM
growth at 10 µM (SN12C): 34%
growth at 0.01 µM (PC-3): 99%
growth at 1 µM (K562): 14%
growth at 100 µM (A498): -33%
growth at 10 µM (HCT-15): 11%
growth at 100 µM (UO-31 [3]): -27%
EC (Paracentrotus lividus): 0.01 µM
growth at 1 µM (Malme-3M [4]): 46%
growth at 0.01 µM (SK-MEL-5): 100%
